A word on the Kd: it is a measure of binding affinity in units of concentration. A word on the IC50: it is the concentration at which inhibition is half-maximal. For orientation: Ki means a dissociation constant, usually derived from enzyme kinetics or from competition with a known ligand.

The record followed here is ChEMBL document CHEMBL5053511, “Discovery of a Novel BCL-XL PROTAC Degrader with Enhanced BCL-2 Inhibition” (J Med Chem, 2021).

Experiment [1] deals with Apoptosis regulator Bcl-2 (Homo sapiens, UniProt P10415). In words: Displacement of biotin-tagged MRPEPATIAQELRRIGDEFNA from C-terminal His-tagged human BCL-2 (1` to 211 residues) expressed in Escherichia coli measured after 2 hrs by AlphaScreen assay. The method, boiled down:
(§1)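 AlphaScreen displacement, run with or without VCB. Anti-His acceptor beads were added for 1 h at room temperature, then streptavidin donor beads for 30 min in the dark. Ki was fitted by one-site competitive model from peptide concentration and measured Kd values; reported as mean ± SD of at least two experiments in triplicate.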
Background: Alpha assays give light when donor and acceptor beads are brought close together.

The nature of experiment [2]: Binding affinity to human BCL-XL expressed in Escherichia coli/recombinant human VHL (54 to end residues) fused to human N-terminal GST-tagged elongin-C/elongin -B/N-terminal His-tagged CUL2/Rbx1 expressed in baculovirus infected Sf21 insect cells measured after 2 hrs by AlphaScreen assay. The method, boiled down:
(§2)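 AlphaScreen displacement, run with or without VCB. Biotin-Bim (80 nM, for BCL-2) or biotin-Bad (16 nM, for BCL-XL) was combined with serially diluted compound and 6×His protein in 25 mM HEPES pH 7.5, 100 mM NaCl, 0.1% BSA, 0.005% Tween 20. Anti-His acceptor beads were added for 1 h at room temperature, then streptavidin donor beads for 30 min in the dark. Ki was fitted by one-site competitive model from peptide concentration and measured Kd values; reported as mean ± SD of at least two experiments in triplicate.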

Experiment [3] deals with MOLT-4. In words: Cytotoxicity against human MOLT-4 cells assessed as reduction in cell viability measured after 48 hrs by MTS assay. It counts as functional, cell-based. Particulars: MOLT-4, 48 h. (In general: Tetrazolium assays rely on reduction of a dye to a coloured formazan, in cell work by metabolically active cells.)
Experiment [4] can be described thus: Binding affinity to C-terminal His-tagged human BCL-2 (1 to 211 residues) expressed in Escherichia coli/recombinant human VHL (54 to end residues) fused to human N-terminal GST-tagged elongin-C/elongin -B/N-terminal His-tagged CUL2/Rbx1 expressed in baculovirus infected Sf21 insect cells measured after 2 hrs by AlphaScreen assay. The gist of the method:
as §2

The target of the next experiment is Bcl-2-like protein 1 (Homo sapiens, UniProt Q07817). In words: Displacement of biotin-tagged LWAAQRYGRELRRMSDEFEGSFKGL from human BCL-XL expressed in Escherichia coli measured after 2 hrs by AlphaScreen assay. The gist of the method: as §1
Bcl-2-like protein 1, sequence (Q07817 whole entry): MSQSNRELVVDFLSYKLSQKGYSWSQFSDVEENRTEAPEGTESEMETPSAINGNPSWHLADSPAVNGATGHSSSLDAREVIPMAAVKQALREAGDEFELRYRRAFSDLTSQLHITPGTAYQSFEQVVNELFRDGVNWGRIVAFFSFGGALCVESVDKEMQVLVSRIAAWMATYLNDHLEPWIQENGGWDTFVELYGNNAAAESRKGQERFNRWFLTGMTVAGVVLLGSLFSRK
The subject of experiment [5] is MOLT-4. In words: Induction of apoptosis in human MOLT-4 cells assessed as […] in full caspase-3 level at up to 1000 nM measured after 16 hrs by immunoblotting analysis. The experiment is classed as functional, cell-based. The gist of the method: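 MOLT-4 cells were treated at a range of concentrations for 16 h. Lysates were immunoblotted for cleaved and full caspase-3, cleaved and full PARP, and β-actin; blots representative of three experiments.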
For orientation: A western blot detects proteins with antibodies after separation by electrophoresis.

Experiment [6] deals with von Hippel-Lindau disease tumor suppressor/Bcl-2-like protein 1 (Homo sapiens, UniProt Q07817+P40337). In words: Protac activity at VHL/BCL-XL in human platelets assessed as decrease in BCL-XL protein level at up to […] measured after 16 hrs by Western blot analysis. The conditions noted are these: Platelet. The method, boiled down: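 Washed human platelets were treated for 16 h at a range of concentrations, and BCL-XL was measured by western blotting.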
von Hippel-Lindau disease tumor suppressor/Bcl-2-like protein 1, sequence (P40337 whole entry, looked up): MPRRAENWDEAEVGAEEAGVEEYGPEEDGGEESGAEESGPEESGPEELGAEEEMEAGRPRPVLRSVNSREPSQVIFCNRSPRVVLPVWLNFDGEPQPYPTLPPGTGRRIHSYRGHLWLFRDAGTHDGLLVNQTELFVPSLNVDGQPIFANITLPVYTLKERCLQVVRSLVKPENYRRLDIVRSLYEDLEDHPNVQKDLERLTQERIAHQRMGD
von Hippel-Lindau disease tumor suppressor/Bcl-2-like protein 1, sequence (Q07817 whole entry, looked up): as the sequence (Q07817 whole entry) above

Activity calls are given as the source filed them. The rule behind the calls is not given here.

Apoptosis regulator Bcl-2, sequence (P10415 whole entry): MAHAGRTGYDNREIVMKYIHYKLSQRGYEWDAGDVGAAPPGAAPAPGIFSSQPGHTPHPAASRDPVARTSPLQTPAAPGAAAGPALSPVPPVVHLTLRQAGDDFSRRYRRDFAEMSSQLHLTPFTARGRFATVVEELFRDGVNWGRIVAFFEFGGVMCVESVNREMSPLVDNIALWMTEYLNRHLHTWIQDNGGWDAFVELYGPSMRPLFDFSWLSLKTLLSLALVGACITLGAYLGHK

As for `Cc1ncsc1-c1ccc([C@H](C)NC(=O)[C@@H]2C[C@@H](O)CN2C(=O)[C@@H](NC(=O)CCCCCCCCC(=O)NC[C@]2(C)CCC(c3ccc(Cl)cc3)=C(CN3CCN(c4ccc(C(=O)NS(=O)(=O)c5ccc(N[C@H](CCN6CCOCC6)CSc6ccccc6)c(S(=O)(=O)C(F)(F)F)c5)cc4)CC3)C2)C(C)(C)C)cc1`, the Kd in experiment [1] came to 1.22 nM; in experiment [2], 0.65 nM; in experiment [4], 0.53 nM. Moreover, the IC50 with MOLT-4 [3] was 15.9 nM. The molecule also yielded a Ki at Bcl-2-like protein 1 of 2.59 nM. For the same molecule, the result with MOLT-4 [5] was Active. For the same molecule, the result in experiment [6] was inactive.
